Reference: ChEMBL document CHEMBL4699631, “Antimalarial and anti-inflammatory activities of new chloroquine and primaquine hybrids: Targeting the blockade of malaria parasite transmission” (Bioorg Med Chem, 2020)

What was measured:
[1] = system: J774.A1; test: Inhibition of LPS-induced NO production in mouse J774.A1 cells incubated for 24 hrs by Griess reagent based assay; assay type: functional, cell-based; details: dose microM 0.5-25, time 24.0 hrs
How it was run: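 Compounds made as 10 mM DMSO stocks and diluted in medium. J774A.1 cells pre-incubated with compounds at 25 μM for screening, or 0.5–25 μM for dose-response, with dexamethasone 1 μM or 0.2% DMSO as controls. Stimulated with LPS 37.5 ng/ml plus IFNγ 25 U/ml for 24 h at 37 °C, 5% CO2. Supernatant nitrite measured by Griess at 540 nm. Triplicate, mean ± SEM.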

[2] = system: Plasmodium gallinaceum; test: Antimalarial activity against Plasmodium gallinaceum vectored in Aedes fluviatilis infected in chicken assessed as reduction in mosquito infection at 25 mg/kg, po measured after 4 hrs by Giemsa staining based microscopic analysis relative to control; assay type: functional
How it was run: (§1)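 One-day-old chickens infected intramuscularly with P. gallinaceum-infected erythrocytes; parasitemia and gametocytemia followed by daily Giemsa-stained smears. Chickens with rising parasitemia below 10% fed to starved (12 h) female Ae. fluviatilis (kept 28 °C, 80% humidity) at 0 h (control) and 4 h after dosing (test compound 25–50 mg/kg; PQ 15 mg/kg). Oocyst counts and mosquito infection rates compared with nontreated groups.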

[3] = system: Plasmodium gallinaceum; test: Antimalarial activity against Plasmodium gallinaceum vectored in Aedes fluviatilis infected in chicken assessed as reduction in mosquito infection at 25 mg/kg, po measured immediately by Giemsa staining based microscopic analysis relative to control; assay type: functional; design: scale not given: the % may be the effect or the level left; details: time 0 hrs; how it was run: as §1
[4] = system: Plasmodium gallinaceum; test: Antimalarial activity against Plasmodium gallinaceum vectored in Aedes fluviatilis infected in chicken assessed as reduction in gametocyte stage at 50 mg/kg, po measured immediately by Giemsa staining based microscopic analysis relative to control; assay type: functional; design: scale not given: the % may be the effect or the level left; details: time 0 hrs; how it was run: as §1
[5] = Cytotoxicty against mouse J774.A1 cells assessed as cell viability at 12.5 uM incubated for 24 hrs by resazurin dye based assay (reference value: 100 %); details: read-out: Activity
How it was run: (§2)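 J774A.1 macrophages grown in DMEM with 10% FBS and 0.1% gentamycin, seeded at 1×10^5 cells/well. Exposed to compounds at 0, 12.5, 25, 50 or 100 μM for 24 h. Resazurin (10 μg/ml) added for 3 h, then fluorescence read. Run in triplicate. Viability given as percent of 0.2% DMSO-treated cells.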

[6] = system: J774.A1; test: Inhibition of LPS-induced TNFalpha production in mouse J774.A1 cells incubated for 24 hrs by ELISA; assay type: functional, cell-based; details: dose microM 0.5-25, time 24.0 hrs
How it was run: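 J774A.1 cells seeded at 2×10^6 cells/well. Pretreated with vehicle, dexamethasone 1 μM, or compounds at 0.5–25 μM. Stimulated with LPS 100 ng/ml for 24 h. Supernatants stored at −20 °C, then TNFα measured by sandwich ELISA in pg/mL. Triplicate, mean ± SEM.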

[7] = system: Plasmodium gallinaceum; test: Antimalarial activity against Plasmodium gallinaceum vectored in Aedes fluviatilis infected in chicken assessed as reduction in mosquito infection at 50 mg/kg, po measured after 4 hrs by Giemsa staining based microscopic analysis relative to control; assay type: functional; how it was run: as §1
[8] = system: Plasmodium gallinaceum; test: Antimalarial activity against Plasmodium gallinaceum vectored in Aedes fluviatilis infected in chicken assessed as reduction in gametocyte stage at 25 mg/kg, po measured immediately by Giemsa staining based microscopic analysis relative to control; assay type: functional; design: scale not given: the % may be the effect or the level left; details: time 0 hrs; how it was run: as §1
[9] = system: Plasmodium gallinaceum; test: Antimalarial activity against Plasmodium gallinaceum vectored in Aedes fluviatilis infected in chicken assessed as reduction in parasite growth at 50 mg/kg, po measured immediately by Giemsa staining based microscopic analysis relative to control; assay type: functional; design: scale not given: the % may be the effect or the level left; details: time 0 hrs; how it was run: as §1
[10] = Cytotoxicty against mouse J774.A1 cells assessed as cell viability at 50 uM incubated for 24 hrs by resazurin dye based assay (reference value: 100 %); details: read-out: Activity; how it was run: as §2
[11] = system: Plasmodium gallinaceum; test: Antimalarial activity against Plasmodium gallinaceum vectored in Aedes fluviatilis infected in chicken assessed as reduction in oocyst number at 25 mg/kg, po measured after 4 hrs by Giemsa staining based microscopic analysis relative to control; assay type: functional; design: scale not given: the % may be the effect or the level left; how it was run: as §1
[12] = system: Plasmodium gallinaceum; test: Antimalarial activity against Plasmodium gallinaceum vectored in Aedes fluviatilis infected in chicken assessed as reduction in oocyst number at 50 mg/kg, po measured immediately by Giemsa staining based microscopic analysis; assay type: functional; details: time 0 hrs; how it was run: as §1
[13] = system: Plasmodium falciparum; test: Antimalarial activity against Plasmodium falciparum CQR (W2 clone) infected in human erythrocyte assessed as reduction in parasite growth incubated for 48 hrs by SYBR assay; assay type: functional, organism-based
How it was run: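 W2 parasites cultured in A+ human erythrocytes in RPMI 1640 with ALBUMAX II, candle jar, 37 °C. Rings synchronized with sorbitol, then exposed to serial dilutions at 0.5% parasitemia and 2% hematocrit for 48 h at 37 °C. Lysis buffer with SYBR Safe, 30 min in the dark, fluorescence read at ex 485 nm. IC50 from sigmoid curve fit against drug-free control.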

[14] = system: Plasmodium gallinaceum; test: Antimalarial activity against Plasmodium gallinaceum vectored in Aedes fluviatilis infected in chicken assessed as reduction in oocyst number at 50 mg/kg, po measured after 4 hrs by Giemsa staining based microscopic analysis relative to control; assay type: functional; design: scale not given: the % may be the effect or the level left; how it was run: as §1
[15] = Cytotoxicity against monkey BGM cells assessed as reduction in cell viability incubated for 24 hrs by neutral red dye based assay; details: chlorocebus aethiops, read-out: MDL50
How it was run: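 BGM monkey kidney cells grown in RPMI 1640 with 10% heat-inactivated fetal serum and gentamicin, 5% CO2, 37 °C. Cells allowed to adhere for 24 h, then exposed to compounds at 1000–1 μg/mL for 24 h. Neutral red uptake for 3 h, formaldehyde/CaCl2 fix, alcohol-acetic acid elution, absorbance at 540 nm. Viability taken as percent of untreated cells after background subtraction. MLD50 derived from this.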

[16] = system: Plasmodium gallinaceum; test: Antimalarial activity against Plasmodium gallinaceum vectored in Aedes fluviatilis infected in chicken assessed as reduction in oocyst number at 25 mg/kg, po measured immediately by Giemsa staining based microscopic analysis; assay type: functional; details: time 0 hrs; how it was run: as §1
[17] = Cytotoxicty against mouse J774.A1 cells assessed as cell viability at 100 uM incubated for 24 hrs by resazurin dye based assay (reference value: 100 %); details: read-out: Activity; how it was run: as §2
[18] = Selectivity index, ratio of MDL50 for monkey BGM cells to IC50 for Plasmodium falciparum CQR (W2 clone) infected in human Erythrocyte; assay type: toxicity
How it was run: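 SI calculated as MLD50 in BGM cells (neutral red, 24 h) divided by IC50 against P. falciparum W2 (SYBR, 48 h).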

[19] = Cytotoxicty against mouse J774.A1 cells assessed as cell viability at 25 uM incubated for 24 hrs by resazurin dye based assay (reference value: 100 %); details: read-out: Activity; how it was run: as §2
[20] = system: Plasmodium gallinaceum; test: Antimalarial activity against Plasmodium gallinaceum vectored in Aedes fluviatilis infected in chicken assessed as reduction in mosquito infection at 50 mg/kg, po measured immediately by Giemsa staining based microscopic analysis relative to control; assay type: functional; design: scale not given: the % may be the effect or the level left; details: time 0 hrs; how it was run: as §1
[21] = system: Plasmodium gallinaceum; test: Antimalarial activity against Plasmodium gallinaceum vectored in Aedes fluviatilis infected in chicken assessed as reduction in parasite growth at 25 mg/kg, po measured immediately by Giemsa staining based microscopic analysis relative to control; assay type: functional; design: scale not given: the % may be the effect or the level left; details: time 0 hrs; how it was run: as §1
[22] = system: Plasmodium gallinaceum; test: Antimalarial activity against Plasmodium gallinaceum vectored in Aedes fluviatilis infected in chicken assessed as reduction in oocyst number at 15 mg/kg, po measured after 4 hrs by Giemsa staining based microscopic analysis relative to control; assay type: functional; design: scale not given: the % may be the effect or the level left; how it was run: as §1
[23] = system: Plasmodium gallinaceum; test: Antimalarial activity against Plasmodium gallinaceum vectored in Aedes fluviatilis infected in chicken assessed as reduction in mosquito infection at 15 mg/kg, po measured immediately by Giemsa staining based microscopic analysis relative to control; assay type: functional; design: scale not given: the % may be the effect or the level left; details: time 0 hrs; how it was run: as §1
[24] = system: Plasmodium gallinaceum; test: Antimalarial activity against Plasmodium gallinaceum vectored in Aedes fluviatilis infected in chicken assessed as reduction in mosquito infection at 15 mg/kg, po measured after 4 hrs by Giemsa staining based microscopic analysis relative to control; assay type: functional; how it was run: as §1
[25] = system: Plasmodium gallinaceum; test: Antimalarial activity against Plasmodium gallinaceum vectored in Aedes fluviatilis infected in chicken assessed as reduction in gametocyte stage at 15 mg/kg, po measured immediately by Giemsa staining based microscopic analysis relative to control; assay type: functional; design: scale not given: the % may be the effect or the level left; details: time 0 hrs; how it was run: as §1
[26] = system: Plasmodium gallinaceum; test: Antimalarial activity against Plasmodium gallinaceum vectored in Aedes fluviatilis infected in chicken assessed as reduction in parasite growth at 15 mg/kg, po measured immediately by Giemsa staining based microscopic analysis relative to control; assay type: functional; design: scale not given: the % may be the effect or the level left; details: time 0 hrs; how it was run: as §1
[27] = system: Plasmodium gallinaceum; test: Antimalarial activity against Plasmodium gallinaceum vectored in Aedes fluviatilis infected in chicken assessed as reduction in oocyst number at 15 mg/kg, po measured immediately by Giemsa staining based microscopic analysis; assay type: functional; details: time 0 hrs; how it was run: as §1

SMILES: COc1cc(NC(C)CCCNC(=O)C(F)(F)c2cc(Cl)ccc2NC(C)=O)c2ncccc2c1 (stereo not given)
- inhibition [1]: Dose-dependent effect
- inhibition in vivo at 25 mg/kg [2]: 5%
- Activity [3]: 89%
- Activity [4]: 42%
- viability at 24 h, 12.5 µM [5]: 100%
- inhibition [6]: Dose-dependent effect
- inhibition in vivo at 50 mg/kg [7]: 15%
- Activity [8]: 41%
- Activity [9]: 10.3%
- viability at 24 h, 50 µM [10]: 56.2%
- Activity [11]: 0%
- Activity [12]: 166
- IC50 [13]: 8.4 µM
- Activity [14]: 81.3%
- CC50 at 24 h [15]: 13.6 µM
- Activity [16]: 56
- viability at 24 h, 100 µM [17]: 33.9%
- selectivity ratio [18]: 1.6
- viability at 24 h, 25 µM [19]: 96.8%
- Activity [20]: 95%
- Activity [21]: 4.7%

SMILES: COc1cc(NC(C)CCCN)c2ncccc2c1 (stereo not given) [PRIMAQUINE]
- Activity [22]: 100%
- Activity [23]: 85%
- inhibition in vivo at 15 mg/kg [24]: 100%
- Activity [25]: 45%
- Activity [26]: 7%
- IC50 [13]: 1.9 µM
- CC50 at 24 h [15]: 483 µM
- selectivity ratio [18]: 255
- Activity [27]: 41
